From ChEMBL document CHEMBL3272014, “Synthesis and biological inactivity of some 4alpha,6-cyclo steroids” (1976)
Active and inactive are the calls of the source. No cut-off for these calls is given here.

What was measured:
[1] = organism: Rattus norvegicus; assay: Androgenicity in male rat at 10 mg; format: functional, organism-based
[2] = organism: Rattus norvegicus; assay: Antiandrogenicity in male rat assessed as inhibition of increase in seminal vesicle weight using 1.2 mg testosterone at 10 mg; format: functional
[3] = organism: Rattus norvegicus; assay: Antiandrogenicity in male rat assessed as inhibition of increase in ventral prostate weight using 1.2 mg testosterone at 10 mg; format: functional, Prostate gland
[4] = organism: Rattus norvegicus; assay: Antiandrogenicity in male rat assessed as inhibition of increase in levator ani weight using 1.2 mg testosterone at 10 mg; format: functional
[5] = organism: Rattus norvegicus; assay: Androgenicity in male rat at 0.1 to 10 mg; format: functional, organism-based
[6] = organism: Rattus norvegicus; assay: Antiandrogenicity in male rat assessed as inhibition of increase in seminal vesicle weight using 2.4 mg testosterone at 10 mg; format: functional
[7] = organism: Rattus norvegicus; assay: Antiandrogenicity in male rat assessed as inhibition of increase in ventral prostate weight using 2.4 mg testosterone at 10 mg; format: functional, Prostate gland
[8] = organism: Rattus norvegicus; assay: Antiandrogenicity in male rat assessed as inhibition of increase in levator ani weight using 2.4 mg testosterone at 10 mg; format: functional
[9] = organism: Oryctolagus cuniculus; assay: Antiprogestational activity in rabbit at 0.4 mg by anti-clauberg assay; format: functional, organism-based
Method in brief: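 Rabbit anti-Clauberg (antiprogestational) assay: test steroid given at 20.0 mg against a progesterone challenge of 0.4 mg. Run by Mason Research Institute for the NIH Contraceptive Development Branch.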

[10] = organism: Oryctolagus cuniculus; assay: Progestational activity in rabbit at 0.1 to 10 mg by clauberg assay; format: functional, organism-based
Method in brief: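 Clauberg assay in rabbits: progestational response scored after test steroid at dose levels of 0.1, 1.0 and 10.0 mg.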

Compound: C[C@]12CC[C@@H]3[C@H]4CCC(=O)[C@H]5C(C[C@H]3[C@@H]1CCC2=O)[C@@H]45 (stereo partly drawn)
- Activity [1]: Active
- inhibition (INH) [2]: <20%
- inhibition (INH) [3]: <20%
- inhibition (INH) [4]: <20%

Compound: CC(=O)O[C@H]1CC[C@H]2[C@@H]3CC4[C@@H]5[C@H]4C(=O)CC[C@]5(C)[C@H]3CC[C@]12C (stereo partly drawn)
- Activity [5]: Active
- inhibition (INH) [6]: <20%
- inhibition (INH) [7]: <20%
- inhibition (INH) [8]: <20%
- inhibition (INH) [2]: <20%
- inhibition (INH) [3]: <20%
- inhibition (INH) [4]: <20%

Compound: CC(=O)[C@H]1CC[C@H]2[C@@H]3CCC4=CC(=O)CC[C@]4(C)[C@H]3CC[C@]12C
- Activity [9]: inactive

Compound: CC(=O)[C@H]1CC[C@H]2[C@@H]3CC4[C@@H]5[C@H]4C(=O)CC[C@]5(C)[C@H]3CC[C@]12C (stereo partly drawn)
- Activity [10]: inactive
